Values joined by “and” are separate entries in the source; they are usually repeats but may differ in a detail not shown here. Identical values can stand only once.
Tested on: HEK-293T
Test: Multiplex assay against HEK293T
Type: toxicity, cell-based
Details: human, number of replicates 2
Procedure, shortened: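 With compound added, live cells were imaged on a CQ1 microscope at 37°C and 5% CO2; staining with Hoechst33342, BioTracker Green Microtubule Cytoskeleton Dye, MitoTracker Red and Annexin V Alexa Fluor 680 had been done at seeding. The CellPathfinder machine-learning gating scheme split cells into Hoechst high-intensity objects or normal cells, normal cells into healthy, pyknosed or fragmented nuclei, and pyknosed cells into mitotic or apoptotic. The tubulin, mitochondrial-mass and membrane-permeability phenotypes are per cents of healthy-nucleus cells.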

[1] = 12 h, 1 µM, compound concentration 1 uM
[2] = 12 h, 10 µM, compound concentration 10 uM
[3] = 24 h, 1 µM, compound concentration 1 uM
[4] = 24 h, 10 µM, compound concentration 10 uM
[5] = 48 h, 1 µM, compound concentration 1 uM
[6] = 48 h, 10 µM, compound concentration 10 uM

SMILES: CC(C)(C)c1cnc(CSc2cnc(NC(=O)C3CCNCC3)s2)o1 [BMS-387032]
- Population Apoptotic (%) [1]: 64% and 60%
- Population Fragmented Nuclei (%) [1]: 3%
- Population Healthy Nuclei (%) [1]: 69% and 77%
- Population Hoechst High Intensity Objects (%) [1]: 17% and 10%
- Population Membrane Permeable-Phenotype (%) [1]: 6% and 0%
- Population Mitochondria Different-Phenotype (%) [1]: 54%
- Population Mitotic Cells (%) [1]: 35% and 40%
- Population Normal (%) [1]: 82% and 89%
- Population Pyknosed Nuclei (%) [1]: 26% and 18%
- Population Tubulin-Different-Phenotype (%) [1]: 75% and 77%
- Population Apoptotic (%) [2]: 87% and 73%
- Population Fragmented Nuclei (%) [2]: 6% and 3%
- Population Healthy Nuclei (%) [2]: 77% and 90%
- Population Hoechst High Intensity Objects (%) [2]: 18% and 15%
- Population Membrane Permeable-Phenotype (%) [2]: 3% and 1%
- Population Mitochondria Different-Phenotype (%) [2]: 66% and 67%
- Population Mitotic Cells (%) [2]: 12% and 26%
- Population Normal (%) [2]: 81% and 84%
- Population Tubulin-Different-Phenotype (%) [2]: 84% and 85%
- Population Apoptotic (%) [3]: 73% and 69%
- Population Fragmented Nuclei (%) [3]: 6% and 5%
- Population Healthy Nuclei (%) [3]: 70% and 72%
- Population Hoechst High Intensity Objects (%) [3]: 22% and 14%
- Population Membrane Permeable-Phenotype (%) [3]: 3% and 0%
- Population Mitochondria Different-Phenotype (%) [3]: 58% and 61%
- Population Mitotic Cells (%) [3]: 26% and 30%
- Population Normal (%) [3]: 77% and 85%
- Population Pyknosed Nuclei (%) [3]: 23% and 21%
- Population Tubulin-Different-Phenotype (%) [3]: 69% and 71%
- Population Apoptotic (%) [4]: 87% and 75%
- Population Fragmented Nuclei (%) [4]: 9% and 5%
- Population Healthy Nuclei (%) [4]: 73% and 85%
- Population Hoechst High Intensity Objects (%) [4]: 19% and 17%
- Population Membrane Permeable-Phenotype (%) [4]: 0%
- Population Mitochondria Different-Phenotype (%) [4]: 80% and 78%
- Population Mitotic Cells (%) [4]: 12% and 25%
- Population Normal (%) [4]: 80% and 82%
- Population Pyknosed Nuclei (%) [4]: 16% and 9%
- Population Tubulin-Different-Phenotype (%) [4]: 84% and 89%
- Population Apoptotic (%) [5]: 77% and 81%
- Population Fragmented Nuclei (%) [5]: 7% and 4%
- Population Healthy Nuclei (%) [5]: 71% and 77%
- Population Hoechst High Intensity Objects (%) [5]: 21% and 16%
- Population Membrane Permeable-Phenotype (%) [5]: 1% and 0%
- Population Mitochondria Different-Phenotype (%) [5]: 62% and 68%
- Population Mitotic Cells (%) [5]: 22% and 18%
- Population Normal (%) [5]: 78% and 83%
- Population Pyknosed Nuclei (%) [5]: 21% and 18%
- Population Tubulin-Different-Phenotype (%) [5]: 64% and 65%
- Population Apoptotic (%) [6]: 92% and 93%
- Population Fragmented Nuclei (%) [6]: 9% and 5%
- Population Healthy Nuclei (%) [6]: 71% and 86%
- Population Hoechst High Intensity Objects (%) [6]: 23% and 19%
- Population Membrane Permeable-Phenotype (%) [6]: 2%
- Population Mitochondria Different-Phenotype (%) [6]: 83% and 86%
- Population Mitotic Cells (%) [6]: 7% and 6%
- Population Normal (%) [6]: 76% and 80%
- Population Pyknosed Nuclei (%) [6]: 18% and 8%
- Population Tubulin-Different-Phenotype (%) [6]: 85% and 89%

SMILES: CC(C)S(=O)(=O)c1ccccc1Nc1nc(N[C@@H]2CCCN(CCCCCCCNC(=O)COc3cccc4c3C(=O)N(C3CCC(=O)NC3=O)C4=O)C2)ncc1Cl (stereo not given in full)
- Population Apoptotic (%) [1]: 72% and 70%
- Population Fragmented Nuclei (%) [1]: 2% and 3%
- Population Healthy Nuclei (%) [1]: 80% and 76%
- Population Hoechst High Intensity Objects (%) [1]: 8% and 16%
- Population Membrane Permeable-Phenotype (%) [1]: 0%
- Population Mitochondria Different-Phenotype (%) [1]: 61% and 50%
- Population Mitotic Cells (%) [1]: 27% and 29%
- Population Normal (%) [1]: 91% and 83%
- Population Pyknosed Nuclei (%) [1]: 17% and 19%
- Population Tubulin-Different-Phenotype (%) [1]: 75% and 73%
- Total Cell Count [1]: 378 and 397
- Population Apoptotic (%) [2]: 48% and 67%
- Population Fragmented Nuclei (%) [2]: 4% and 5%
- Population Healthy Nuclei (%) [2]: 63% and 65%
- Population Hoechst High Intensity Objects (%) [2]: 18% and 15%
- Population Membrane Permeable-Phenotype (%) [2]: 6%
- Population Mitochondria Different-Phenotype (%) [2]: 70%
- Population Mitotic Cells (%) [2]: 51% and 32%
- Population Normal (%) [2]: 81% and 84%
- Population Pyknosed Nuclei (%) [2]: 31% and 29%
- Population Tubulin-Different-Phenotype (%) [2]: 48% and 66%
- Total Cell Count [2]: 366 and 343
- Population Apoptotic (%) [3]: 65% and 76%
- Population Fragmented Nuclei (%) [3]: 3% and 5%
- Population Healthy Nuclei (%) [3]: 82% and 79%
- Population Hoechst High Intensity Objects (%) [3]: 12% and 14%
- Population Membrane Permeable-Phenotype (%) [3]: 1%
- Population Mitochondria Different-Phenotype (%) [3]: 65% and 63%
- Population Mitotic Cells (%) [3]: 34% and 23%
- Population Normal (%) [3]: 87% and 85%
- Population Pyknosed Nuclei (%) [3]: 14% and 15%
- Population Tubulin-Different-Phenotype (%) [3]: 69% and 67%
- Total Cell Count [3]: 385 and 384
- Population Apoptotic (%) [4]: 79% and 70%
- Population Fragmented Nuclei (%) [4]: 6% and 3%
- Population Healthy Nuclei (%) [4]: 65% and 61%
- Population Hoechst High Intensity Objects (%) [4]: 19%
- Population Membrane Permeable-Phenotype (%) [4]: 1% and 2%
- Population Mitochondria Different-Phenotype (%) [4]: 81% and 87%
- Population Mitotic Cells (%) [4]: 20% and 30%
- Population Normal (%) [4]: 80%
- Population Pyknosed Nuclei (%) [4]: 28% and 34%
- Population Tubulin-Different-Phenotype (%) [4]: 85% and 93%
- Total Cell Count [4]: 341 and 356
- Population Apoptotic (%) [5]: 78% and 74%
- Population Fragmented Nuclei (%) [5]: 3%
- Population Healthy Nuclei (%) [5]: 84% and 83%
- Population Hoechst High Intensity Objects (%) [5]: 12% and 14%
- Population Membrane Permeable-Phenotype (%) [5]: 0% and 1%
- Population Mitochondria Different-Phenotype (%) [5]: 66% and 57%
- Population Mitotic Cells (%) [5]: 21% and 25%
- Population Normal (%) [5]: 87% and 85%
- Population Pyknosed Nuclei (%) [5]: 11% and 13%
- Population Tubulin-Different-Phenotype (%) [5]: 66% and 57%
- Total Cell Count [5]: 316 and 306
- Population Apoptotic (%) [6]: 78% and 74%
- Population Fragmented Nuclei (%) [6]: 6% and 5%
- Population Healthy Nuclei (%) [6]: 70% and 63%
- Population Hoechst High Intensity Objects (%) [6]: 18% and 20%
- Population Membrane Permeable-Phenotype (%) [6]: 2% and 1%
- Population Mitochondria Different-Phenotype (%) [6]: 73% and 79%
- Population Mitotic Cells (%) [6]: 21% and 25%
- Population Normal (%) [6]: 81% and 79%
- Population Pyknosed Nuclei (%) [6]: 23% and 31%
- Population Tubulin-Different-Phenotype (%) [6]: 66% and 77%
- Total Cell Count [6]: 296 and 313
